One experiment concerns the target T1, Interstitial collagenase (Homo sapiens, UniProt P03956).
T1 sequence (P03956 whole entry): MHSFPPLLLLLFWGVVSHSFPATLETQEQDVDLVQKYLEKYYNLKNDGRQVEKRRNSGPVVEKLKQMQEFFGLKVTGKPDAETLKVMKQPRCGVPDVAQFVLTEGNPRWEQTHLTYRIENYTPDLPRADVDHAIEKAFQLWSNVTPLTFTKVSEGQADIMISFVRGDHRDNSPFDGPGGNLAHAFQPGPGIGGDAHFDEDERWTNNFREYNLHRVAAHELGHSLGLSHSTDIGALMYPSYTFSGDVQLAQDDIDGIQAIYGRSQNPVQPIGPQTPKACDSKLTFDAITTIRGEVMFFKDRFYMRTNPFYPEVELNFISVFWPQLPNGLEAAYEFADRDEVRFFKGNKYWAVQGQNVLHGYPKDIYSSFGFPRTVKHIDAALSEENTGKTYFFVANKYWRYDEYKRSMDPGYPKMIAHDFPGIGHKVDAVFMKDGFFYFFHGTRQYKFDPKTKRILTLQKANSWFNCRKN
Kind of experiment: Inhibition of recombinant human activated-MMP1 using Mca-Lys-Pro-Leu-Gly-Leu-Dap(Dnp)-Ala-Arg-NH2 as fluorogenic substrate incubated for 4 hrs followed by substrate addition measured every 10 secs for 20 mins by fluorometric assay. The method, boiled down:
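Recombinant human MMPs. Pro-forms activated with APMA: MMP-2 2 mM 1 h, MMP-9 1 mM 1 h, MMP-1 2 mM 2 h, MMP-13 1 mM 35 min, all 37 °C. MMP-3 activated with trypsin 4.4 µg/mL 30 min, then soybean trypsin inhibitor. Final enzyme 0.5 (MMP-2), 1.3 (MMP-9), 1.0 (MMP-14cd), 2.0 (MMP-1), 0.66 (MMP-13), 5 nM (MMP-3). Preincubated with inhibitor 4 h at 25 °C in Tris 50 mM pH 7.5, NaCl 150 mM, CaCl2 10 mM, Brij 35 0.05%, DMSO 1%. Substrate 2 µM final; fluorescence (ex 325/em 395 nm) every 10 s for 20 min. IC50 from vi/vo = 1/(1+[I]/IC50).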

The test system of experiment [1] is HUVEC. Kind of experiment: Inhibition of PMA-stimulated MMP2 mRNA expression in human HUVEC after 24 hrs by QT-PCR analysis. The class given is functional, cell-based. The method, boiled down: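 HUVEC starved, PMA pre-treated (30 nM, 3 h), then exposed to inhibitor for 24 h before RNA extraction. Real-time PCR with SYBR Green, 45 cycles (95 °C 10 s, 60 °C 15 s, 72 °C 15 s), with melting-curve check.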

Experiment [2] concerns HUVEC. Kind of experiment: Inhibition of FBS-induced cell invasion in human HUVEC at 0.001 uM after overnight incubation using modified Boyden chambers. Format: functional, cell-based. A digest of the protocol:
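Modified Boyden chamber. HUVEC (5x10^4), PBS-washed, in serum-free medium with or without inhibitor in upper compartment; 10% FBS or serum-free medium below. 8 µm polycarbonate filters coated with collagen 50 µg/mL (migration, 6 h) or matrigel 1 mg/mL (invasion, overnight). Cells on lower surface ethanol-fixed, stained, counted blind in eight fields. Three experiments in duplicate; one-way ANOVA.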

In experiment [3] the test system is HUVEC. Kind of experiment: Inhibition of FBS-induced capillary-like network organization in human HUVEC at 0.001 to 10 uM after 6 hrs by matrigel assay. The class given is functional, cell-based. A digest of the protocol: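 Matrigel (10 mg/mL) polymerized 1 h at 37 °C. HUVEC (50x10^4/well) in complete medium with 10% FBS, with or without inhibitor at various concentrations, layered on top. After 6 h, capillary-like organization imaged by inverted microscope; mesh number counted as tubulogenic efficiency.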

The test system of the next experiment is Mus musculus. Kind of experiment: Antiangiogenic activity in C57/BL6 mouse matrigel sponge assay model assessed as reduction of VEGF-A, TNFalpha and heparin-induced hemoglobin content at 0.1 to 10 uM, sc. Format: functional, organism-based. A digest of the protocol:
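Matrigel (0.6 mL final) with VTH mix (VEGF-A 100 ng/mL, TNF-α 2 ng/mL, heparin 25 UI/mL), with or without inhibitor at 0.1-1-10 µM, injected s.c. into flanks of male C57/BL6 mice; some groups also given 0.1-1-10 µM i.p. at day 0; 8 mice/group. Plugs recovered after four days. Read-outs: hemoglobin by Drabkin reagent; collagenase IV digest, flow cytometry for CD31+ cells within CD45−CD3− gate. Mean ± SEM.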

pIC50: −log10 of the molar value. Activity calls are given as the source filed them. The rule behind the calls is not given here.

Drawing on ChEMBL document CHEMBL3616369, “N-O-Isopropyl Sulfonamido-Based Hydroxamates as Matrix Metalloproteinase Inhibitors: Hit Selection and in Vivo Antiangiogenic Activity” (J Med Chem, 2015), this text covers IC50 and inhibition for one molecule.

For orientation: pIC50 means the IC50 on a negative log10 scale, so that one unit is a factor of ten.

For `COc1ccc(-c2ccc(S(=O)(=O)N(OC(C)C)[C@H](CCN3C(=O)c4ccccc4C3=O)C(=O)NO)cc2)cc1`, the pIC50 on Interstitial collagenase was 6.70. The inhibition result in the experiment on HUVEC [1], in the experiment with HUVEC [2], in the experiment on HUVEC [3] and in the experiment with Mus musculus was “Active” throughout.
